Experimental data pooled from the literature.
Each line is one published result; the experiments were not run side by side.
HTR1D: 5-hydroxytryptamine receptor 1D (HTR1D, Homo sapiens, UniProt P28221)
CYP2A6: Cytochrome P450 2A6 (CYP2A6, Homo sapiens, UniProt P11509)
BRD4 BD1: Bromodomain-containing protein 4, BD1 (BRD4, Homo sapiens, UniProt O60885)
Slc6a4: Sodium-dependent serotonin transporter (Slc6a4, Rattus norvegicus, UniProt P31652)

The Ki of `O=C(NCC1CC1)c1cc(N2CC[C@H](O)C2)nc(N2CCC[C@@H](c3ccccc3)C2)n1` is reported as 0.18 µM (N-acyl-phosphatidylethanolamine-hydrolyzing phospholipase D (Napepld, Mus musculus, UniProt Q8BH82); enzyme activity, inhibitor, fluorescence).
For `O=C1c2ccccc2CCN1CCCCN1CCN(c2cccc(Cl)c2Cl)CC1`, the Ki was > 10 µM (HTR1D; ligand displacement, radioligand).
The Ki of `O[C@H]1[C@H](n2cnc3c(NC(C4CCCCC4)C4CCCCC4)nc(Cl)nc32)[C@H]2C[C@@]2(CF)[C@H]1O` is reported as 1.99 µM (HTR1D; cell-free assay, radioligand).
`C#Cc1ccccc1-c1cc(=O)c2ccccc2o1` has a Ki of > 25 µM (CYP2A6; enzyme activity, inhibitor; 6 min, pH 7.6).
`Oc1ccc(-c2nc(-c3ccncc3)c(-c3ccc(F)cc3)[nH]2)cc1` has a Kd of 3.42 µM (BRD4 BD1; binding, ITC).
`Cn1nnc2ccc(NC(=O)c3cccc(C(=O)O)c3)cc21` has a Kd of 6.9 µM (BRD4 BD1; binding, competition with immobilised ligand).
`C#Cc1ccc2c(=O)cc(-c3ccccc3)oc2c1` has a Ki of > 25 µM (CYP2A6; enzyme activity, inhibitor; 6 min, pH 7.6).
The Ki of `CN(C)CCN(Cc1ccccc1)Cc1c(F)cccc1Cl` is reported as 0.212 µM (Slc6a4; ligand displacement, radioligand).
For `Nc1nc2c(ncn2[C@@H]2O[C@H](COP(=O)(O)OP(=O)(O)O)[C@@H](OP(=O)(O)OP(=O)(O)O)[C@H]2O)c(=O)[nH]1`, the Kd was 752 µM (mpl (Escherichia coli, UniProt P37773); binding, ITC).
With `CN1CCN(Cc2cccc(Oc3ccccc3)c2)CC1` the Ki was > 20 µM (Slc6a4; ligand displacement, radioligand).
`C#Cc1cccc(-c2cc(=O)c3ccccc3o2)c1` gave a Ki of > 25 µM (CYP2A6; enzyme activity, inhibitor; 6 min, pH 7.6).
`CC1=CC(=O)CC(C)(C)[C@@]1(O)/C=C/C(C)=C\C(=O)O` gave a Kd of 63.7 µM (PYL1 (Arabidopsis thaliana, UniProt Q8VZS8); binding, MST).
For `Cc1cc2nc3c(=O)[nH]c(=O)nc-3n(C[C@H](O)[C@H](O)[C@H](O)COP(=O)(O)OP(=O)(O)OC[C@H]3O[C@@H](n4cnc5c(N)ncnc54)[C@H](O)[C@@H]3O)c2cc1C`, the Kd was 0.026 µM (Far upstream element-binding protein 2 (KHSRP, Homo sapiens, UniProt Q92945); binding; lysate).
For `Cc1cc(N)nc(CCc2cccc([C@@H](N)Cc3cc(C)cc(N)n3)c2)c1`, the Ki was ~0.1 µM (Nitric oxide synthase 1 (Nos1, Rattus norvegicus, UniProt P29476); enzyme activity, inhibitor).
The Ki of `O=c1cc(-c2ccccc2)oc2c1ccc1ccccc12` is reported as > 25 µM (CYP2A6; enzyme activity, inhibitor; 6 min, pH 7.6).
`CCCCN1CCC(COC(=O)c2ccc(N)c(OCF)c2)CC1` gave a Ki of > 10 µM (HTR1D; cell-free assay, radioligand).
